Source: article PMC3537910 (European journal of nuclear medicine and molecular imaging, 2012)
“And” between values parts separate entries of the source, which are not always exact repeats. Equal entries are not always repeated. Blank lines part the entries; values can stand above or below the molecule they belong to.

Columns and labels:
[1] = molecular target: T1, mGluR1 (Rattus norvegicus, UniProt P23385); test: PET imaging, specific binding in rat brain; format: in vivo; settings: baseline vs blocked scans
T1 sequence (P23385 19-1199): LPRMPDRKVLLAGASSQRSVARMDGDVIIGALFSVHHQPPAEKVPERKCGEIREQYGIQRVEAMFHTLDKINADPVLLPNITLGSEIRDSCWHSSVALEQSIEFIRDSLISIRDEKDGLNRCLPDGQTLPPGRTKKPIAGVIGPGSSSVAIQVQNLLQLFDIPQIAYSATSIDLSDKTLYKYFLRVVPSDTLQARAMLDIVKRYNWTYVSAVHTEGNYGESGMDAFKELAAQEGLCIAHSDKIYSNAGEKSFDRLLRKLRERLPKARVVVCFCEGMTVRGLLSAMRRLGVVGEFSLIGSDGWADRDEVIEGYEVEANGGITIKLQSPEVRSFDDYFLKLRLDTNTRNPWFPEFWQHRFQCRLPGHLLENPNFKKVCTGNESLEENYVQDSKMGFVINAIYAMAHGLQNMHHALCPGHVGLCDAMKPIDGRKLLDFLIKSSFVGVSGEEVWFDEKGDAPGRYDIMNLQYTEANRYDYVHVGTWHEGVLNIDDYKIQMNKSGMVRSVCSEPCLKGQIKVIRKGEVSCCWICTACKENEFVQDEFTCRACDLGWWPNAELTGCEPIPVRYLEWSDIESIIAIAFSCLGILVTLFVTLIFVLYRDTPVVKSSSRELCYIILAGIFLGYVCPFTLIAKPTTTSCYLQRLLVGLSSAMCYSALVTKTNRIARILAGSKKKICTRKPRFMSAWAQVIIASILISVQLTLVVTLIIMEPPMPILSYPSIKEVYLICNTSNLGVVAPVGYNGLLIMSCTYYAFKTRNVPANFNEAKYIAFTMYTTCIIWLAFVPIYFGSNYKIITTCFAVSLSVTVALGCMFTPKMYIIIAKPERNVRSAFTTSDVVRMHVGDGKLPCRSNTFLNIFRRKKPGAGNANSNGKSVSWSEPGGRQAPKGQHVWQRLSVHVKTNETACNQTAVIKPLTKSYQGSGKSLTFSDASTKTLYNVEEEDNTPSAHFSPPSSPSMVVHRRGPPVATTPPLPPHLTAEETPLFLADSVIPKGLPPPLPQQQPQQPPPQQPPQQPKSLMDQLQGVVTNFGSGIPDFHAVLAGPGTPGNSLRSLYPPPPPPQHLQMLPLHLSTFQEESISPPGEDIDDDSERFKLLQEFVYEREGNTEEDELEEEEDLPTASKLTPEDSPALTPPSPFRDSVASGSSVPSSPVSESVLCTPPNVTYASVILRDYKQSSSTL

[2] = molecular target: mGluR5 (Rattus norvegicus, UniProt P31424); test: PET imaging, cross-reactivity with mGluR5 receptors; format: in vivo
mGluR5, sequence (P31424 21-1203): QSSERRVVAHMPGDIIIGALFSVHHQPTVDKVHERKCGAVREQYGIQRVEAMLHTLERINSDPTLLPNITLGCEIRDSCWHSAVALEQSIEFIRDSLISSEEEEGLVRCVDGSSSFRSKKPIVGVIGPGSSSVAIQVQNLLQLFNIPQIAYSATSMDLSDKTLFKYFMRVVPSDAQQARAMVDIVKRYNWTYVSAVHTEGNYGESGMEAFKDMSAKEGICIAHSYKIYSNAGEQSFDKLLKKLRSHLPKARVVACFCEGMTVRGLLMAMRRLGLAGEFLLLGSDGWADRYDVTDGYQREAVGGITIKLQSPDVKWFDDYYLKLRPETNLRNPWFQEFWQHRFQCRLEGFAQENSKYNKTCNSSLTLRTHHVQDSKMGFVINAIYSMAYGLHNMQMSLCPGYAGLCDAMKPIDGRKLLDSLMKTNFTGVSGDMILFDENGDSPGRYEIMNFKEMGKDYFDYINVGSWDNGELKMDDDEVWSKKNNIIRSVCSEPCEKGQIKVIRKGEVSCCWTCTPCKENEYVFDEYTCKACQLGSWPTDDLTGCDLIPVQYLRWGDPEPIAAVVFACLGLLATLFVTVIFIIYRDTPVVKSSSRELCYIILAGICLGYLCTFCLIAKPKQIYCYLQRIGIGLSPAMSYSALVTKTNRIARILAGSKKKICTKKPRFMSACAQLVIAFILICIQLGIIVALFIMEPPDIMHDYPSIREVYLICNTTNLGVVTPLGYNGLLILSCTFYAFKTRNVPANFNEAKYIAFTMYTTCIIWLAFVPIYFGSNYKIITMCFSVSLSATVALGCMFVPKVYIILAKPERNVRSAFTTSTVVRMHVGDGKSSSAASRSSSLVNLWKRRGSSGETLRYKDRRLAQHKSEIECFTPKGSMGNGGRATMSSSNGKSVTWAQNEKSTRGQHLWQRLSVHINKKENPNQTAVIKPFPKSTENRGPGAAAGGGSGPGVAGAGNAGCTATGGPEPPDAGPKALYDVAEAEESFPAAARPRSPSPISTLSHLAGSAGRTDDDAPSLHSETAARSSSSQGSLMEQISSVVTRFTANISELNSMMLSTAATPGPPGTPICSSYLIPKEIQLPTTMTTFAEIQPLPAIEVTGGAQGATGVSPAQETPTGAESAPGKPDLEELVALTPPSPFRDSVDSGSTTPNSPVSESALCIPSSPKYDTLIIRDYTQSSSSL

[3] = LogD7.4 measurement in octanol; format: physicochemical; settings: n = 6
[4] = one hour at 37 °C
[5] = molecular target: ABCG2 (BCRP) (Mus musculus, UniProt Q7TMS5); settings: wild type vs knock-out mice, PET
[6] = test system: ABCB1 (P-gp); settings: wild type vs knock-out mice, PET
[7] = molecular target: T1, mGluR1; test: pharmacological validation: blocking of LY2428703 tracer specific binding; format: in vivo; settings: i.v. administration, LY2428703 as non-labeled tracer
[8] = reference compound; cited from earlier work
[9] = metabolic stability in liver microsomes, rat; format: in vitro ADME; settings: rat hepatic microsomes, 30 minutes, n = 2
[10] = molecular target: T2, mGluR1 (Homo sapiens, UniProt Q13255); test: competition binding assay with 3H-LSN456066, human; settings: humans
T2 sequence (Q13255 19-1194): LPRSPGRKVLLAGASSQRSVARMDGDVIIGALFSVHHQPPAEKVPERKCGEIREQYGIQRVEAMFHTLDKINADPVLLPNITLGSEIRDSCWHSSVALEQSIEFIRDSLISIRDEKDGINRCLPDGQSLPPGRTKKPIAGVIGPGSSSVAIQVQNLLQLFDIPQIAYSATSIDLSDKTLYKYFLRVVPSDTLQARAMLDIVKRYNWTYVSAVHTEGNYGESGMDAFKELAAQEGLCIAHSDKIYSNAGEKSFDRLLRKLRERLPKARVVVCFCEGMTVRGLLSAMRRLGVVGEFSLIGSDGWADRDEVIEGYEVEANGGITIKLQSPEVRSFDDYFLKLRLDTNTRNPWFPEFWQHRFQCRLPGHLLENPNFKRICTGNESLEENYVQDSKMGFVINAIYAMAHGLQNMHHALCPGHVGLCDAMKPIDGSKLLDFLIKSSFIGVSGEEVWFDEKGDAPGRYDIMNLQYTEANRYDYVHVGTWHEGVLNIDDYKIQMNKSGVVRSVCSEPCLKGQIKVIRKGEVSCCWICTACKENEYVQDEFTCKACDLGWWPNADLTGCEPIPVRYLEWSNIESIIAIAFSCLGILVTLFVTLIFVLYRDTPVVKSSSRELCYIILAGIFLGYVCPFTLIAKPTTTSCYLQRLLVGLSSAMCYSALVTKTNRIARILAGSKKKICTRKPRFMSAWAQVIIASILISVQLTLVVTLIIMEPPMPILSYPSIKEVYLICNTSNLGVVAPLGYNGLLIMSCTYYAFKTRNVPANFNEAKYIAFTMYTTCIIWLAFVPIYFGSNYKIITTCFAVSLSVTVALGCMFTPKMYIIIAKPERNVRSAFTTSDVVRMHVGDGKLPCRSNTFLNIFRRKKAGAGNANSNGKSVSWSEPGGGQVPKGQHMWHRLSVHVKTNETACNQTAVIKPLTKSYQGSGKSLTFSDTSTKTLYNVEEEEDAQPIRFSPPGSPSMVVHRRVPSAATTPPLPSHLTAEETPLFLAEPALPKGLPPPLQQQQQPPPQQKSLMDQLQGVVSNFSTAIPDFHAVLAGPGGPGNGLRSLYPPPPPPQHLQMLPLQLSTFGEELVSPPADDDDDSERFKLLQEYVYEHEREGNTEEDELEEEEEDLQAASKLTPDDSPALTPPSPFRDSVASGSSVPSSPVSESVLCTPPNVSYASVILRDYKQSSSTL

[11] = molecular target: T1, mGluR1; test: mGluR1 occupancy experiment, non-labeled JNJ16259685 as tracer; format: in vivo; settings: oral administration
[12] = metabolic stability in liver microsomes, dog; format: in vitro ADME; settings: dog hepatic microsomes, 30 minutes, n = 3
[13] = metabolic stability in liver microsomes, monkey; format: in vitro ADME; settings: monkey hepatic microsomes, 30 minutes, n = 2
[14] = metabolic stability in liver microsomes, mouse; format: in vitro ADME; settings: mouse hepatic microsomes, 30 minutes, n = 3
[15] = molecular target: T2, mGluR1; format: cell-based; settings: from IC50 8.9 and 118 nM
Method in brief: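 Calcium mobilization was measured in cells expressing individual human mGlu receptors (1, 2, 3, 4, 5, 7, 8). Agonism: % stimulation by test compound alone relative to maximal glutamate response. Antagonism: % inhibition of the EC90 glutamate response. Potentiation: % increase of an EC10 glutamate response relative to the ECmax response.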

[16] = calibrated Mouse Brain Uptake Assay; settings: cMBUA
[17] = molecular target: human P-gp (Homo sapiens, UniProt P08183); test: P-gp substrate identification in MDCK cells transfected with wild-type MDR1; format: in vitro ADME
human P-gp, sequence (P08183 whole entry): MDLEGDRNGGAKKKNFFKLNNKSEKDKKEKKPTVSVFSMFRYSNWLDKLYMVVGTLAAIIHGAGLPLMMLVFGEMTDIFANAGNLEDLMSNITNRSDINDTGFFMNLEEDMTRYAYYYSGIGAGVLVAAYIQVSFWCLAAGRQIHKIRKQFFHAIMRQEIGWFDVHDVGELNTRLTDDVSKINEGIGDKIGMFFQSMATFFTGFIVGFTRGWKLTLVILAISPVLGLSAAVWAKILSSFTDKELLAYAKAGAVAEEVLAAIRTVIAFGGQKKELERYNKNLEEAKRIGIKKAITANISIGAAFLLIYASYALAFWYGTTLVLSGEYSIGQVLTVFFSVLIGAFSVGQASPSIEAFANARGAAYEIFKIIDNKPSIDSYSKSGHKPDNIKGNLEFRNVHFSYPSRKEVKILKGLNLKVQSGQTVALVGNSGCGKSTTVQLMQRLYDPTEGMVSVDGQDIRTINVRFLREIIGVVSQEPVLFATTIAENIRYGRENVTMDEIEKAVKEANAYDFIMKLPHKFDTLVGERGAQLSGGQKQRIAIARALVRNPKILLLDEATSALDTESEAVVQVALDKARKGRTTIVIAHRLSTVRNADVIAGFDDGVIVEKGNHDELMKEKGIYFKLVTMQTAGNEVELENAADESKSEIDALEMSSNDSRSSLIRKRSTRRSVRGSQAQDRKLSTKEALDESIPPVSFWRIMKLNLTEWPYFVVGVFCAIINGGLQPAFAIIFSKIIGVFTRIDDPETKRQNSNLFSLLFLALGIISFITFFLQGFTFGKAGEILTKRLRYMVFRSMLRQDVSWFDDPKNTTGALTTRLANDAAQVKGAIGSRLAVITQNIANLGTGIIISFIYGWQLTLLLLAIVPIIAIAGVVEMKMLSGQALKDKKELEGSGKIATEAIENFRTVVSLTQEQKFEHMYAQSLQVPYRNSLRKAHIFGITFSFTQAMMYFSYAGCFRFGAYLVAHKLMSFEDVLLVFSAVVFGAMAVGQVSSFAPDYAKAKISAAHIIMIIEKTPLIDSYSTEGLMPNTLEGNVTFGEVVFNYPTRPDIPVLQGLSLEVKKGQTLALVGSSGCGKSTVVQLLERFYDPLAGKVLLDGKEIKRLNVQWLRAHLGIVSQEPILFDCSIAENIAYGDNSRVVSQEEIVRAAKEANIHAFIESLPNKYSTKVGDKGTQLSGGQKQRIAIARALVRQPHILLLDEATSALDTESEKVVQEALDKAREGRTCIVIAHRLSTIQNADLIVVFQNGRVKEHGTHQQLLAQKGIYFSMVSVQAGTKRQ

[18] = mouse, in vivo
[19] = LC-MS/MS rat brain kinetic analysis with non-labeled tracer; format: in vivo; settings: 10 μg/kg dose, 15 minutes
[20] = rat brain, 30 minutes after injection
[21] = rat cerebellum, 30 minutes after injection
[22] = rat, 30 minutes after injection
[23] = tissue without blood, mean of two measurements
[24] = MDCK monolayers overexpressing human P-gp

Compound: Cc1c(-c2ccc(O[11CH3])cc2)nsc1NC(=O)[C@@H]1C[C@H]1C [^11C-LY2428703]
PET signal in rat cerebellum [1]: large specific and displaceable signal
affinity for mGluR5s in vivo (PET) ([2]; rats pretreated with MTEP 5 mg/kg): negligible affinity
LogD7.4 [3]: 4.02 ± 0.09
stability in rat whole blood and brain homogenates [4]: no biotransformation products were detected
regional concentration ratios of the radiometabolite (cerebellum/brain, cerebellum/plasma, brain/plasma): < 1.0
parent radioligand, % of brain radioactivity [20]: 82.7%
radiometabolite, % of brain radioactivity [20]: 17.2%
parent radioligand, % of cerebellar radioactivity [21]: 96.2% and > 96%
radiometabolite, % of cerebellar radioactivity [21]: ~ 3.5% and 3.7% and 3–4%
parent radioligand, % of plasma radioactivity (rat plasma, 30 minutes after injection): 75%
%SUV concentration of parent in brain [22]: 49 %SUV
%SUV concentration of parent in cerebellum [22]: 156 %SUV
%SUV concentration of parent in plasma [22]: 122 %SUV
%SUV concentration of parent in urine [22]: 2.7 %SUV
%SUV concentration of the major radiometabolite in brain [22]: 10.2 %SUV
%SUV concentration of the major radiometabolite in cerebellum [22]: 6.1 %SUV
%SUV concentration of the major radiometabolite in plasma [22]: 38.5 %SUV
%SUV concentration of the major radiometabolite in urine [22]: 161 %SUV
parent concentration ratio brain/plasma [22]: < 1.0
parent concentration ratio cerebellum/brain [22]: 3.2 and 3.2–3.5
parent concentration ratio cerebellum/plasma [22]: 1.3
parent radioligand in brain [23]: 48 %SUV
parent radioligand in cerebellum [23]: 169 %SUV
parent radioligand, % of brain activity [23]: 82.5%
parent radioligand, % of cerebellar activity [23]: 95.8%
radiometabolite in brain [23]: 9.5 %SUV
radiometabolite in cerebellum [23]: 5.6 %SUV
radiometabolite, % of brain activity [23]: 16.5%
radiometabolite, % of cerebellar activity [23]: 3.3%
substrate for ABCG2 transporter at the blood-brain barrier [5]: not a substrate
substrate for ABCB1 transporter at the blood-brain barrier [6]: not a substrate

effect of pretreatment on forebrain uptake of 11C-LY2428703 ([2]; 5 mg/kg, rat, n=2): not affected
Compound: Cc1nc(C#Cc2cccnc2)cs1 [MTEP, 3-((2-Methyl-4-thiazolyl)ethynyl)pyridine, reference compound]

Compound: COC1CCC(C(=O)c2ccc3nc4c(cc3c2)CCCO4)CC1 (stereo not drawn) [JNJ16259685]
in vivo mGluR1 ED50 [7]: 1.4 ± 0.1 mg/kg

Compound: [3H]O[3H] [tritiated water]
brain levels, percent of the dose [8]: 1.9 ± 0.2%

percent of compound metabolized [9]: 91.1 ± 3.4%
affinity of LY2428703 relative to LSN2606428 [10]: about 20 fold
rat mGluR1 occupancy [11]: dose-dependently occupied
percent of compound metabolized [12]: 65.0 ± 15.5%
percent of compound metabolized [13]: 90.1 ± 3.1%
percent of compound metabolized [14]: 79.5 ± 14.7%
affinity for mGluR1 relative to mGluR5 [15]: > 10 fold
dose distributed to brain as percent of cardiac output [16]: 84%
blood-brain barrier permeability coefficient ([16]; mouse): 19 ×10⁻⁶ cm/s
percent of dose delivered to the brain ([16]; mouse, over the 10-fold range of doses): 1.2–1.6% and 1.6 ± 0.2%
B-A/A-B flux ratio [17, 24]: ~ 1.0
P-gp substrate identification [17, 24]: not a P-gp substrate
mass balance recovery ([17]; MDCK monolayers, n=8): 108 ± 10%
passive permeability coefficient ([17]; MDCK monolayers, n=8): 62 ± 3 ×10⁻⁶ cm/s and 60 ×10⁻⁶ cm/s
clearance from brain, percent loss in concentration from five to 60 minutes [18]: > 95%
clearance from plasma, percent loss in concentration from five to 60 minutes [18]: > 95%
tracer level in rat cerebellum [19]: 330 % SUV
Compound: COc1ccc(-c2nsc(NC(=O)[C@@H]3C[C@H]3C)c2C)cc1 [LY2428703]
